Only some compounds are listed: those with a hit (about 2% of all), similar ones and a draw of the others.
FLuc act counter = FLuc activators, initial screening, artefact control for FLuc-dependent activation tests, biochemical, ATPlite luminescence. Luciferin 4-monooxygenase (Photinus pyralis), P08659. ATPlite luciferase biochemical, 10 min; 0 = ATP-free wells, 1 = DMSO control. activation factor at 10 µM. AID 1027, 2008. 200,000 tested, under 10 active;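 active = luciferase activation factor, scaled between plate controls, of at least 2 with compound at 10 µM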
Target sequence (P08659 whole entry, looked up): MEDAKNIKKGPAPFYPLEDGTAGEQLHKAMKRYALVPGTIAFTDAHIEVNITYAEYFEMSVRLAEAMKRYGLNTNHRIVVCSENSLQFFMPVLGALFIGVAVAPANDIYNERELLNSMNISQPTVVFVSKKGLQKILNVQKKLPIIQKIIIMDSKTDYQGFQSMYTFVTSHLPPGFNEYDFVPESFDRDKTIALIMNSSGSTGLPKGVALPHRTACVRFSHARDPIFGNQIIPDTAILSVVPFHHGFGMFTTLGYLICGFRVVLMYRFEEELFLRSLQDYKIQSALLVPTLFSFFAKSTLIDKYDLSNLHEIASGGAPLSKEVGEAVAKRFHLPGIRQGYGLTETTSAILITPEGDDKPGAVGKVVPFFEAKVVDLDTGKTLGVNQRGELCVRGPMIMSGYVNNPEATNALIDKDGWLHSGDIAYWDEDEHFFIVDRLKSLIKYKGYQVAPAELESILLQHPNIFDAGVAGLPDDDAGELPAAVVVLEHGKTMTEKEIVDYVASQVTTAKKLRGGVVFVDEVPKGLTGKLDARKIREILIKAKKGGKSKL
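System: Luciferase/luciferin detection reagent, cell-free biochemical luciferase assay | Medium: PBS buffer for ATP | Dosing: Test compounds dosed from 2 mM stocks in 100% DMSO | Timing: 10 min at ambient temperature | Signal: Luminescence measurement of luciferase light output | Evaluation: Luciferase activation, seen as luminescence increase over controls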
TRAIL sens C8 = viability loss with TRAIL in NB7+C8 cells, primary screen, TRAIL sensitizer project, cell-based, ATPlite luminescence. hit rate 1% among 360,000. inhibition (viability loss, TRAIL sensitization), % at 10 µM;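 active = compounds causing at least 50% loss of cell viability in the single-dose screen, relative to plate controls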
HSP90 refold inh = HSP90 inhibitors, primary screen, cell lysate, luminescence; Heat shock protein HSP 90 (rabbit reticulocyte lysate; luciferase refolding); Rabbit reticulocyte lysate, luciferase refolding luminescence, 3 h; inhibition, % at 5.6 µM; hit rate 0.91% among 290,000; AID 1789, 2009;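 active = inhibition above the screen-wide mean plus 3 SD, computed separately per campaign, cut at about 16% in these data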;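 note: 0% = DMSO wells and 100% = 60 µM geldanamycin wells; inhibitors lower the luminescence because luciferase stays unfolded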
FLuc inhib CS = firefly luciferase enzyme inhibitors, primary screen, artefact control for luciferase-based inhibitor screens, biochemical, luminescence, ATPLite. 10 min. Luciferin 4-monooxygenase (Photinus pyralis), P08659. inhibition, % at 10 µM. AID 1006, 2008. hit rate 1.5% among 200,000;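 active = inhibition above about 50% when tested at 10 µM, limit read from the data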
PPC-1+TRAIL kill = compounds killing PPC-1 cancer cells with TRAIL present, primary screen, TRAIL potentiator project, ATPLite luminescence, uHTS; PPC-1 cells + TRAIL, ATPLite viability luminescence; cell killing (% activity), % at 4 µM or 5 µM; hit rate 0.41% among 220,000; AID 1443, 2008;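 active = cell killing above 50% in the first pass at 4 µM, then a duplicate retest at 5 µM averaging 50% or more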;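 note: plate controls were cells with TRAIL plus DMSO for no effect and medium-only wells lacking cells for full effect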
PPC1 cytotox = cytotoxicity in PPC-1 cells, confirmation, cytotoxicity control for TRAIL apoptosis potentiator project, cell-based, ATP content luminescence; shares compounds with PPC-1+TRAIL kill; PPC-1 viability, ATPlite luminescence, overnight; cytotoxicity, % at 5 µM; hit rate 50% among 1,200;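 active = reconfirmed compounds whose average cytotoxicity reaches 50% or more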;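 note: 0% = DMSO-treated cells and 100% = wells holding medium but no cells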
* = called active by the depositor; . = no result given.

SMILES	FLuc act counter	TRAIL sens C8	HSP90 refold inh	FLuc inhib CS	PPC-1+TRAIL kill	PPC1 cytotox
O=C(Nc1nc2cc3c(cc2s1)OCO3)c1cccc(N2C(=O)CCC2=O)c1	.	56.0*	2.5	.	49.2	58.4*
Cc1ccc(-c2nnc(-c3ccccc3)c(-c3ccccc3)n2)cc1	1	0.1	-1.9	-3.7	9.1	.
COCCSc1ccccc1C(=O)NCc1ccc(S(N)(=O)=O)cc1	1	4.2	5.8	-1.5	6.0	7.0
COc1ccc(OCc2nc(N)nc(Nc3ccccc3OC)n2)cc1	1	28.3	-0.9	3.0	14.7	.
CCN(CC)C(=O)Cn1c(=O)c2ccccc2n2c(=S)sc(-c3cccc(C)c3)c12	1.1	20.8	4.1	-7.6	-2.4	.
Cc1cc(C(=O)NC2CCCN(Cc3ccccc3F)C2)n[nH]1 (centres undefined)	.	-4.4	-2.5	.	.	.
Cc1cc(C(=O)CN2C(=O)c3ccccc3S2(=O)=O)c(C)n1-c1ccccc1	0.4	62.5*	16.4*	62.9*	25.9	23.0
Cc1ccsc1/C=N/NC(=O)C(N)=O	1	1.6	-3.4	-4.3	7.2	.
N#Cc1ccccc1OCC(=O)OCC(=O)NC1CCCC1	.	-20.2	.	.	.	.
CC(C)(C)n1nc2c(c1NC(=O)c1cccc(Cl)c1)CS(=O)(=O)C2	.	-16.8	-2.6	.	.	.
CC1(C(=O)NS(=O)(=O)c2ccc(F)cc2F)CCN1C(=O)CC1CCCCC1 (centres undefined)	.	-6.2	.	.	.	.
COC(=O)C1=C(C)N(Cc2ccc(OC)cc2)C(=O)C1	1.1	-8.9	-0.4	-6.4	10.9	.
Clc1ccccc1CSc1ncccn1	1.1	-0.9	3.6	-7.3	12.9	16.9
Clc1ccc(-c2nnc(SCc3ccon3)o2)c(Cl)c1	0.2	48.2*	1.3	77.9*	44.0	39.0
CN(C)Cc1c(O)ccc2c(=O)c(-c3ccccc3Cl)c(C(F)(F)F)oc12	.	-13.2	-1.4	.	.	.
c1ccc(-c2ccc(-c3nc(-c4ccccn4)no3)cc2)cc1	0.1	90.4*	78.0*	94.2*	90.2*	90.1*
O=C(CSc1nnc(-c2cccs2)o1)NCC1CN(Cc2ccccc2)CCO1 (centres undefined)	1	-13.7	-1.1	-1.3	0.9	6.9
O=C(Nc1ccc(F)cc1)c1nn(-c2ccccc2)c(=O)cc1Cl	1.1	-11.5	-1.4	-7.0	5.2	0.4
CCC(=O)Oc1cccc(C(=O)Nc2cccc(NC(=O)c3ccco3)c2)c1	.	4.1	3.4	.	.	.
CCCOc1ccc2c(=O)c(N3C(=O)c4ccccc4C3=O)c(C)oc2c1	1.1	-6.2	-0.2	-7.8	-16.0	-10.5
COC(=O)C1=C(C)N(CC(C)C)C(=O)C1	1	1.1	6.3	1.1	12.9	12.6
OC(c1cc(-c2ccc(Cl)cc2)nc2ccccc12)C1CCCCN1 (centres undefined)	.	33.0	3.8	.	9.4	-6.3
Clc1ccccc1C=NNc1ccccn1	.	11.8	.	.	.	.
Cc1cc(Br)cc(Br)c1OCC(=O)NNC(=O)c1ccoc1C	.	14.7	10.2	.	.	.
O=C(N/N=C/c1cccnc1)c1ccc2c(c1)OCCO2	0.1	81.2*	1.7	91.0*	54.8*	58.8*
SMILES	FLuc act counter	TRAIL sens C8	HSP90 refold inh	FLuc inhib CS	PPC-1+TRAIL kill	PPC1 cytotox
CC(=O)c1ccc(OCC(=O)Nc2nnc(C3CC3)s2)cc1	.	-11.9	.	.	.	.
Cc1cnc(CNC(=O)C2CCC(=O)N(CCc3ccc(Cl)cc3)C2)cn1 (centres undefined)	.	-20.2	-2.1	.	.	.
O=C(Nc1ccc2nc(-c3cccnc3)[nH]c2c1)c1ccccc1F	0.6	31.5	-2.4	36.0	21.5	.
COc1ccc2c(C)nc(Nc3nc(-c4ccccc4)cc(=O)[nH]3)nc2c1	.	41.1	2.4	.	42.1	44.1
CC(C)(C)C(=O)Nc1cccc(-c2nc3ccccc3c(=O)o2)c1	0.8	58.6*	2.8	20.0	52.1*	53.0*
COc1ccc(NC(=O)CN2CCCC2)cc1	.	-6.0	-0.9	.	.	.
CSc1nc(C)cc(SCC(=O)Nc2ccccc2)n1	1	-1.8	3.9	2.8	-8.4	-14.0
C/C(=N\Nc1cccc2cccnc12)c1ccc[nH]1	0.1	41.1	7.8	86.2*	49.8	48.6
COc1ccc(-c2nc(CCl)cs2)cc1	0.7	4.0	-0.6	32.4	0.9	3.5
O=[N+]([O-])c1ccccc1NS(=O)(=O)c1ccccc1	.	-14.6	.	.	.	.
c1cc2c(cc1C1=NNC(=NC3CC3)SC1)OCCO2	0	91.7*	76.3*	96.3*	88.6*	87.5*
O=C(O)c1ccccc1NC(=O)C1CCCO1 (centres undefined)	1	-14.5	-0.4	-1.7	6.8	6.4
CC(C)(C)c1ccc(CSc2ccc(S(=O)(=O)N3CCOCC3)cn2)cc1	.	16.4	.	.	.	.
Cc1ccccc1OCCOc1ccccc1C=C(C#N)C#N	1.1	.	-6.4	-9.2	2.9	.
CNC(=O)CC1C(=O)N(c2ccc(OC)cc2)C(=S)N1NC(=O)c1cccc(F)c1 (centres undefined)	.	-12.6	1.7	.	12.2	.
COC(=O)Cc1ccc(NC(=S)N2CCCC(C)C2)cc1 (centres undefined)	0.1	-5.4	0.4	89.3*	67.8*	69.5*
Cc1ccc(N2C(=O)c3ccccc3C2O)nc1 (centres undefined)	0.2	.	33.1*	79.9*	53.5*	54.1*
COc1ccc(C(=O)NC2CCN(C(=O)Nc3ccccc3Cl)CC2)cc1	1	-6.6	-3.3	2.4	0.9	.
CCOc1cc(C(=S)N2CCN(C)CC2)ccc1OCC(=O)N1CCOCC1	1	-19.6	0.1	-2.3	-5.7	-4.6
COc1cc(C(=O)Nc2nc3ccc(S(C)(=O)=O)cc3s2)cc(OC)c1C	.	15.1	-3.5	.	10.9	.
O=C(N/N=C/c1ccc(Cl)cc1)c1n[nH]c2c1CCCC2	.	31.7	2.3	.	4.1	.
CC1CCCC/C1=N\NS(=O)(=O)c1ccc(Br)cc1 (centres undefined)	1.1	-0.3	2.0	-6.8	-4.0	11.1
COc1ccc(/C=N/Nc2nnc(Cc3ccccc3)c(=O)[nH]2)cc1OC	.	67.9*	5.3	.	59.2*	58.9*
CCCn1nc(NC(=O)c2ccco2)c2cc3cc(C)ccc3nc21	.	3.5	0.6	.	24.9	.
N=c1c2c(ncn1CCCO)Oc1c(ccc3ccccc13)C2c1ccccc1 (centres undefined)	.	15.7	1.9	.	7.0	.
O=C(C1=NOC2(C1)C(=O)Nc1ccccc12)N1CCCCC1 (centres undefined)	.	-12.6	.	.	.	.
COC(=O)C1C(=O)c2c([nH]c(C(=O)OCCOC(C)C)c2C)CC1C (centres undefined)	0.7	.	8.3	30.0	-9.4	-2.1

From PubChem BioAssay
